Measurements reported in ChEMBL document CHEMBL1132592, “Synthesis of novel 2-benzothiopyran and 3-benzothiepin derivatives and their stimulatory effect on bone formation” (J Med Chem, 1999).

How the values were obtained:
[1] = target: T1, Alkaline phosphatase, tissue-nonspecific isozyme (Rattus norvegicus) (UniProt P08289); test: Effect on alkaline phosphatase activity compared to control in culture of rat bone marrow stromal cells, 10E-5 M concentration; format: tissue-based
T1 sequence (whole entry): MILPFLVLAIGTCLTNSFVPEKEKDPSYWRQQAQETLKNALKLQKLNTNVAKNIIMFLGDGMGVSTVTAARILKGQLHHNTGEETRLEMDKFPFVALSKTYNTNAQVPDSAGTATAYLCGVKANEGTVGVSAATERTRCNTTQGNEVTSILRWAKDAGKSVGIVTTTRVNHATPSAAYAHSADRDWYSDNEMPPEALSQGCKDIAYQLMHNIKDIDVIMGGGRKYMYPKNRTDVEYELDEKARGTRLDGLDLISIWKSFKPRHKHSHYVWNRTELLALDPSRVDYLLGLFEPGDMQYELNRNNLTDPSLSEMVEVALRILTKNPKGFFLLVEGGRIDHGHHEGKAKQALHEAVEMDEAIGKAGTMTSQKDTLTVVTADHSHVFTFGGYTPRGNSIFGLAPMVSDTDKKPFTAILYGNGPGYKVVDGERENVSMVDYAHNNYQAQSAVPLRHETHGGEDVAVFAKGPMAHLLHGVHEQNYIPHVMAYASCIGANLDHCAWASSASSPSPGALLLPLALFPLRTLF
How it was run: (§1)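 Rat femoral marrow stromal cells subcultured at 4 × 10^4 cells/well in α-MEM with 15% FBS, ascorbate, 10 mM β-glycerophosphate and 10^-7 M dexamethasone. Compound added day 1 to day 10-14, medium refreshed every other day. Lysate ALP (Lowry method) given as fold of control; n = 5–10; Student's t-test.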

[2] = target: T2, Alkaline phosphatase, tissue-nonspecific isozyme (Mus musculus) (UniProt P09242); test: Alkaline phosphatase stimulatory activity of 10E-6 M compound in culture of MC3T3-E1 in presence of 3 ng/mL of BMP
T2 sequence (whole entry): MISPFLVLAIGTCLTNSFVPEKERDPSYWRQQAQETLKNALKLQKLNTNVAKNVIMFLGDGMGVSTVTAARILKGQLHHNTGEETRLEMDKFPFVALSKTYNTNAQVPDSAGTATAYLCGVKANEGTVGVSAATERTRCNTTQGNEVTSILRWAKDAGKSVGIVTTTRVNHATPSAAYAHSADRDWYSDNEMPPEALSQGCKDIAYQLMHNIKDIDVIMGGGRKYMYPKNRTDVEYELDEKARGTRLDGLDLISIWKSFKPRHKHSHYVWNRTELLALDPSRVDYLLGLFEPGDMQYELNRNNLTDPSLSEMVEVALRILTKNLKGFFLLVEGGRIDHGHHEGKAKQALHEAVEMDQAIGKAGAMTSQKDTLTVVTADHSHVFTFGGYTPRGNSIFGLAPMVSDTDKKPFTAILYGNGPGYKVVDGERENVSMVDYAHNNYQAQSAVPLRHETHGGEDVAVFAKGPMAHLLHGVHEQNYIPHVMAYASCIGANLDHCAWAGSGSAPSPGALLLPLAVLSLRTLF
How it was run: (§2)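 Mouse osteoblastic MC3T3-E1 cells, 3000 cells/well, grown 3 days in α-MEM with 10% FBS, then switched to α-MEM with 1% FBS plus compound, with or without recombinant Xenopus BMP-4/7 heterodimer (3 ng/mL), for 3 more days. ALP in lysate supernatant read as absorbance at 405 nm; mean ± SE, n = 6; Dunnett's test vs matching control.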

[3] = target: T1, Alkaline phosphatase, tissue-nonspecific isozyme (Rattus norvegicus); test: Effect of 10E-5 M compound on alkaline phosphatase activity in culture of rat bone marrow stromal cells; format: tissue-based
How it was run: (§3)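 Femoral marrow stromal cells from 7-week-old male Sprague-Dawley rats. Primary culture 1 week in α-MEM (10 mM HEPES pH 7.0, 15% FBS, 2 mM glutamine, 50 μg/mL ascorbate, 10 mM β-glycerophosphate, 10^-7 M dexamethasone), 37 °C, 5% CO2. Subcultured at 4 × 10^4 cells/well; compound (10 mM stock in EtOH-DMSO 1:1 or DMF) from day 1 to day 10-14, medium changed every other day. Lysate ALP (Lowry method) in nmol/min/well; mean ± SE, n = 5–10.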

[4] = target: T2, Alkaline phosphatase, tissue-nonspecific isozyme (Mus musculus); test: Alkaline phosphatase stimulatory activity of 10E-6 M compound in culture of MC3T3-E1 in absence of BMP; how it was run: as §2
[5] = target: T2, Alkaline phosphatase, tissue-nonspecific isozyme (Mus musculus); test: Alkaline phosphatase stimulatory activity of 10E-5 M compound in culture of MC3T3-E1 in absence of BMP; how it was run: as §2
[6] = target: T1, Alkaline phosphatase, tissue-nonspecific isozyme (Rattus norvegicus); test: Effect of 10E-6 M compound on alkaline phosphatase activity in culture of rat bone marrow stromal cells; how it was run: as §3
[7] = target: T2, Alkaline phosphatase, tissue-nonspecific isozyme (Mus musculus); test: Alkaline phosphatase stimulatory activity of 10E-5 M compound in culture of MC3T3-E1 in presence of 3 ng/mL of BMP; how it was run: as §2
[8] = target: T1, Alkaline phosphatase, tissue-nonspecific isozyme (Rattus norvegicus); test: Effect of 10E-7 M compound on alkaline phosphatase activity in culture of rat bone marrow stromal cells; how it was run: as §3
[9] = target: T1, Alkaline phosphatase, tissue-nonspecific isozyme (Rattus norvegicus); test: Effect of 10E-7 M compound on alkaline phosphatase activity compared to control in culture of rat bone marrow stromal cells; how it was run: as §1

Row | ALP activity [1] | SMILES | further results
1 | 3.9 | CC(C)OP(=O)(Cc1ccc(NC(=O)[C@H]2Cc3cc4c(cc3C(=O)[C@H](C)S2)OCO4)cc1)OC(C)C | 
2 | 2 | O=C1CS[C@@H](C(=O)Nc2ccc(Cl)cc2)c2ccc(C3CCCCC3)cc21 | 
3 | 1.7 | CCOP(=O)(Cc1ccc(NC(=O)[C@H]2Cc3ccc(C)cc3C(=O)[C@H](C)S2)cc1)OCC | 
4 | 1.5 | CCOP(=O)(OCC)c1ccc(NC(=O)[C@@H]2SCC(=O)c3cc(C)c(C)cc32)cc1 | 
5 | 1.1 | CCOP(=O)(Cc1ccc(NC(=O)[C@H]2Cc3ccc(Cl)cc3C(=O)CS2)cc1)OCC | 
6 | 2.4 | CCOP(=O)(Cc1ccc(NC(=O)[C@@H]2SCC(=O)c3cc(C4CCCCC4)ccc32)cc1)OCC | 
7 | 2 | CCOP(=O)(Cc1ccc(NC(=O)[C@@H]2SCC(=O)c3cc(CC4CCCCC4)ccc32)cc1)OCC | 
8 | 1.2 | CCOP(=O)(Cc1ccc(NC(=O)[C@H]2Cc3cc4c(cc3C(=O)CS2)OCCO4)cc1)OCC | 
9 | 1.2 | CCOP(=O)(Cc1ccc(NC(=O)[C@@H]2SCC(=O)c3cc4c(cc32)OCO4)cc1)OCC | 
10 | 1.5 | CCOP(=O)(Cc1ccc(NC(=O)[C@@H]2SCC(=O)c3cc(C)c(C)cc32)cc1)OCC | 
11 | 1.1 | CCOP(=O)(Cc1ccc(NC(=O)[C@H]2Cc3ccc(C)cc3C(=O)CS2)cc1)OCC | 
12 | 1.5 | CCOP(=O)(Cc1ccc(NC(=O)[C@H]2Cc3ccccc3C(=O)CS2)cc1)OCC | 
13 | 2.5 | CCOP(=O)(Cc1ccc(NC(=O)[C@@H]2SCC(=O)c3cc(OC)c(OC)cc32)cc1)OCC | 
14 | 1.1 | CCOP(=O)(OCC)c1ccc(NC(=O)[C@@H]2SCC(=O)c3cc4c(cc32)CCC4)cc1 | 
15 | 1.7 | Cc1ccc(NC(=O)[C@@H]2SCC(=O)c3cc(C4CCCCC4)ccc32)cc1 | 
16 | 2.3 | CCOc1ccc(OCC)c(NC(=O)[C@@H]2SCC(=O)c3cc(C4CCCCC4)ccc32)c1 | 
17 | 2.9 | CCOP(=O)(Cc1ccc(NC(=O)[C@H]2Cc3cc4c(cc3C(=O)CS2)OCO4)cc1)OCC | 
18 | 1.7 | CCOP(=O)(Cc1ccc(NC(=O)[C@@H]2SCC(=O)c3cc(-c4ccc(Cl)cc4)ccc32)cc1)OCC | 
19 | 1.3 | O=C1CS[C@@H](C(=O)Nc2ccc(Cl)cc2)c2cc3c(cc21)CCC3 | 

Continued, compound first:

Row | SMILES | ALP activity [1] | further results
20 | CCOP(=O)(OCC)c1ccc(NC(=O)[C@H]2Cc3cc(OC)c(OC)cc3C(=O)CS2)cc1 | 2.6 | 
21 | CCOP(=O)(OCC)c1ccc(NC(=O)[C@H]2Cc3cc(C)c(C)cc3C(=O)CS2)cc1 | 2.2 | 
22 | Cc1cc2c(cc1C)[C@H](C(=O)Nc1cccnc1)SCC2=O | 1.3 | 
23 | CCOP(=O)(Cc1ccc(NC(=O)[C@H]2Cc3cc(OC)c(OC)cc3C(=O)[C@H](CC)S2)cc1)OCC | 1.5 | 
24 | CCOP(=O)(Cc1ccccc1NC(=O)[C@H]1Cc2cc3c(cc2C(=O)[C@H](C)S1)OCO3)OCC | 1.1 | 
25 | CCOP(=O)(Cc1ccc(NC(=O)C2Cc3cc4c(cc3C(=O)C(C)S2)OCO4)cc1)OCC (racemic) |  | ALP activity [2]: 0.162; ALP activity [3]: 1210; ALP activity [4]: 0.133; ALP activity [5]: 0.178; ALP activity [6]: 411; ALP activity [7]: 0.221; ALP activity [8]: 185
26 | COP(=O)(Cc1ccc(NC(=O)C2SCC(=O)c3cc(C4CCCCC4)ccc32)cc1)OC (stereo not given) |  | ALP activity [9]: 1.7
27 | CCOP(=O)(Cc1ccc(NC(=O)[C@H]2Cc3cc4c(cc3C(=O)[C@H](C(C)C)S2)OCO4)cc1)OCC | 3.3 | 
28 | CCOP(=O)(Cc1ccc(NC(=O)C2Cc3cc(OC)c(OC)cc3C(=O)CS2)cc1)OCC (racemic) |  | ALP activity [3]: 1910; ALP activity [5]: 0.143; ALP activity [7]: 0.169
29 | CCOP(=O)(Cc1ccc(NC(=O)[C@H]2Cc3cc(OC)c(OC)cc3C(=O)CS2)cc1)OCC |  | ALP activity [5]: 0.164; ALP activity [7]: 0.199
30 | CCOP(=O)(CCc1ccc(NC(=O)C2SCC(=O)c3cc(C4CCCCC4)ccc32)cc1)OCC (stereo not given) |  | ALP activity [9]: 1.5
31 | CCOP(=O)(Cc1ccc(NC(=O)[C@H]2Cc3cc(OC)c(OC)cc3C(=O)[C@H](C(C)C)S2)cc1)OCC | 1.4 | 
32 | CCOP(=O)(Cc1ccc(NC(=O)[C@@H]2Cc3cc4c(cc3C(=O)[C@@H](C)S2)OCO4)cc1)OCC |  | ALP activity [3]: 566; ALP activity [5]: 0.115; ALP activity [6]: 160; ALP activity [7]: 0.131; ALP activity [8]: 166
33 | COP(=O)(Cc1ccc(NC(=O)[C@H]2Cc3cc4c(cc3C(=O)[C@H](C)S2)OCO4)cc1)OC | 7.2 | 
34 | CCOP(=O)(CCNC(=O)[C@H]1Cc2cc3c(cc2C(=O)[C@H](C)S1)OCO3)OCC | 1.1 | 
35 | CC(C)OP(=O)(Cc1ccc(NC(=O)C2SCC(=O)c3cc(C4CCCCC4)ccc32)cc1)OC(C)C (stereo not given) |  | ALP activity [9]: 2
36 | CCCOP(=O)(OCCC)c1ccc(NC(=O)C2SCC(=O)c3cc(C4CCCCC4)ccc32)cc1 (stereo not given) |  | ALP activity [9]: 1.5
37 | CCOP(=O)(Cc1ccc(NC(=O)[C@@H]2Cc3cc(OC)c(OC)cc3C(=O)CS2)cc1)OCC |  | ALP activity [3]: 770; ALP activity [5]: 0.12; ALP activity [7]: 0.131

Row | SMILES | ALP activity [1] | further results
38 | CCOP(=O)(OCC)c1ccc(NC(=O)C2SCC(=O)c3cc(C4CCCCC4)ccc32)cc1 (stereo not given) |  | ALP activity [9]: 1.6
39 | COc1cc2c(cc1OC)C(=O)CS[C@@H](C(=O)Nc1ccc(CP3(=O)OCC(C)CO3)cc1)C2 (stereo not given in full) | 2.7 | 
40 | COc1cc2c(cc1OC)[C@H](C(=O)Nc1ccc(Cl)cc1)SCC2=O | 1.3 | 
41 | CCOP(=O)(Cc1ccccc1NC(=O)C1SCC(=O)c2cc(C3CCCCC3)ccc21)OCC (stereo not given) |  | ALP activity [9]: 1.5
42 | CC(C)Oc1ccc2c(=O)c(-c3ccccc3)coc2c1 | 1.6 | 
43 | C[C@@H]1S[C@@H](C(=O)Nc2nc(-c3ccccc3)cs2)c2cc3c(cc2C1=O)OCO3 | 1.3 | 
44 | CCOP(=O)(Cc1cccc(NC(=O)[C@H]2Cc3cc4c(cc3C(=O)[C@H](C)S2)OCO4)c1)OCC | 1.8 | 
45 | COP(=O)(OC)c1ccc(NC(=O)C2SCC(=O)c3cc(C4CCCCC4)ccc32)cc1 (stereo not given) |  | ALP activity [9]: 1.5
46 | CCOP(=O)(Cc1ccc(NC(=O)[C@H]2Cc3cc(OC)c(OC)cc3C(=O)[C@H](C)S2)cc1)OCC | 2.3 | 
47 | CCOP(=O)(Cc1ccc(NC(=O)[C@H]2Cc3cc4c(cc3C(=O)[C@H](CC)S2)OCO4)cc1)OCC | 4.6 | 
48 | CC1COP(=O)(Cc2ccc(NC(=O)[C@H]3Cc4cc5c(cc4C(=O)[C@H](C)S3)OCO5)cc2)OC1 (stereo not given in full) | 3 | 
49 | Cc1cc2c(cc1C)[C@H](C(=O)Nc1cnccn1)SCC2=O | 1.3 | 
50 | CCOP(=O)(Cc1ccc(NC(=O)[C@H]2Cc3ccc(C)cc3C(=O)[C@H](c3ccccc3)S2)cc1)OCC | 1.2 | 
51 | COc1cc2c(cc1OC)C(=O)CS[C@@H](C(=O)Nc1ccc(CP3(=O)OCCCCO3)cc1)C2 | 2.8 | 
52 | CCOP(=O)(OCC)c1ccc(NC(=O)[C@H]2Cc3cc4c(cc3C(=O)[C@H](C)S2)OCO4)cc1 | 1.8 | 
53 | CCCCOP(=O)(Cc1ccc(NC(=O)C2SCC(=O)c3cc(C4CCCCC4)ccc32)cc1)OCCCC (stereo not given) |  | ALP activity [9]: 1.7
54 | CCOP(=O)(Cc1ccc(NC(=O)[C@@H]2S[C@@H](C)C(=O)c3cc4c(cc32)OCO4)cc1)OCC | 1.2 | 
55 | CCOP(=O)(CCc1ccc(NC(=O)[C@H]2Cc3cc4c(cc3C(=O)[C@H](C)S2)OCO4)cc1)OCC | 1.9 | 
